PME-1 primary: PME-1 (human) inhibition; Q9Y570; recombinant PME-1, FP-Rh probe fluorescence polarization; inhibition, % at 5.9 µM; 0.53% of 320,000 active;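 active = inhibition above the campaign mean of all compounds plus 3 SD, cut at about 26% in these data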;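 also: competitive labeling of PME-1 active site by serine hydrolase directed probe; 0% = PME-1 with DMSO and 100% = wells lacking PME-1 enzyme; inhibitors block probe labeling so polarization falls and inhibition rises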
Target sequence (Q9Y570 whole entry, looked up): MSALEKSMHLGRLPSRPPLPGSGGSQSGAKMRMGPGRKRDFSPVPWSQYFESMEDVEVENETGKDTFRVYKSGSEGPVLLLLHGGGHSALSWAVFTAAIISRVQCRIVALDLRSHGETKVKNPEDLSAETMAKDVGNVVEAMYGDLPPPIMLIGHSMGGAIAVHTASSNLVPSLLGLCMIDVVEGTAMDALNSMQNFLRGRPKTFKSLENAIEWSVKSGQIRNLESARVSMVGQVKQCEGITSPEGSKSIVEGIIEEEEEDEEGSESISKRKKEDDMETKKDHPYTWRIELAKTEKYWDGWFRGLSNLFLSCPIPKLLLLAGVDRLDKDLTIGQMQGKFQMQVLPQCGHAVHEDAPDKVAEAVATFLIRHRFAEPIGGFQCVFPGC
Fam108B inh: Fam108B inhibition, counter-screen for RBBP9 inhibitors. recombinant Fam108B, FP-Rh probe fluorescence polarization. inhibition, % at 9.51 µM. AID 1947. 0.33% of 300,000 active;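 active = inhibition above the screen mean inhibition plus 3 SD, computed separately per campaign, cut at about 18% in these data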;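 also: inhibitors lower polarization as less probe binds the enzyme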
LYPLA2 counter: LYPLA2 (human) inhibition in PME1 counter-screen; recombinant LYPLA2, FP-Rh probe fluorescence polarization; 0.38% of 320,000 active; inhibition, % at 5.9 µM; O95372;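 active = inhibition above the screen-wide mean plus 3 SD, limit set per campaign, cut at about 26% in these data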;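 also: 0% = LYPLA2 with DMSO and 100% = wells lacking LYPLA2 enzyme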
Target sequence (O95372 whole entry, looked up): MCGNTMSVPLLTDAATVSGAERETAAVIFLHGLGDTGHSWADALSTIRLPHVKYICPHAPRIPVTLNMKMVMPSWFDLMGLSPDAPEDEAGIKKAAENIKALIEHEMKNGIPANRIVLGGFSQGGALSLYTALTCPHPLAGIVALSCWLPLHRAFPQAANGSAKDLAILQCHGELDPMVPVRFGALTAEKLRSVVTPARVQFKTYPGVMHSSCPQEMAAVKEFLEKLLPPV
LYPLA1 inh: LYPLA1 (human) inhibition in PME1 counter-screen; 0.16% of 320,000 active; recombinant LYPLA1, FP-Rh probe fluorescence polarization; O75608; inhibition, % at 5.9 µM; AID 2174;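 active = inhibition above the mean of all tested compounds plus 3 SD, set per campaign, cut at about 14% in these data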;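 also: inhibitors block serine hydrolase probe labeling of LYPLA1 so polarization falls; 0% = enzyme with DMSO and 100% = wells lacking LYPLA1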
RBBP9 inhibitor: inhibitors of human serine hydrolase RBBP9 | O75884 | 0.2% of 220,000 active | inhibition, % at 7.94 µM | recombinant RBBP9, FP-Rh probe fluorescence polarization;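 active = inhibition above the campaign mean of all tested compounds plus 3 SD, cut at about 14% in these data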;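 also: plate controls were DMSO wells with RBBP9 for no effect and wells lacking RBBP9 protein for full effect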
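Test system – recombinant human RBBP9 · Input – RBBP9 2.5 µM in dispensing solution, pre-mixing · Medium – Tris buffer pH 8.0, NaCl, Pluronic · Schedule – preincubation 30 min plus labeling 45 min at 25 °C · Measured by – fluorescence polarization · Measure – % inhibition · Controls – DMSO and no-protein wells · Replicates – one well per compound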
LYPLA2 conf: counter-screen for PME1 inhibitors: confirmation of human LYPLA2 inhibitors; shares compounds with LYPLA2 counter; recombinant LYPLA2, FP-Rh probe fluorescence polarization; inhibition, % at 5.9 µM; 72% of 1,100 active; AID 2232;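 active = mean inhibition across replicates above the hit cutoff set in the primary screen, cut at about 26% in these data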;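 also: blocked labeling of the enzyme by serine hydrolase FP-Rh probe lowers polarization; 0% = enzyme with DMSO and 100% = wells lacking LYPLA2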
LYPLA2 gel ABPP: inhibitors of human LYPLA2; 30% of 150 active; inhibition, % at 20 µM; AID 652029; rhLYPLA2 in mouse brain proteome, gel ABPP FP-Rh; shares compounds with LYPLA2 counter;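 active = inhibition of LYPLA2 enzyme probe labeling above about 50%, limit read from the data; inactive = inhibition below that limit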;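 also: loss of FP-Rh probe labeling of the LYPLA2 gel band measured as band density; 0% = DMSO only control band and 100% = blank gel background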
Starred values were filed as active, the others as inactive; . = not tested or not shown. Only some compounds are listed: those with a hit (about 0.99% of all), similar ones and a draw of the others.

SMILES	PME-1 primary	Fam108B inh	LYPLA2 counter	LYPLA1 inh	RBBP9 inhibitor	LYPLA2 conf	others
O=C(O)CN1C(=O)/C(=C\c2cc(Br)ccc2OCc2ccc([N+](=O)[O-])cc2)SC1=S	15.2	12.8	62.4*	2.1	.	63.6*
CN(CC(=O)N1CCN(c2ccc(F)cc2)CC1)S(=O)(=O)c1ccc2c(c1)c(=O)n(C)c(=O)n2C	-4.8	0.0	7.7	-0.4	-10.2	.
Cc1cc(C2CCCCC2)n(O)c(=O)c1	-2.4	-9.1	-6.1	-2.3	.	.
COC(=O)[C@@H]1[C@@H](C#N)C2(c3ccccc3-c3ccccc32)N(c2ccc(Cl)cc2)N1C#N	-11.9	-30.7	-5.2	-2.8	-9.0	.
Cc1nc2ccccc2n(CC(=O)Nc2cc(Cl)cc(Cl)c2)c1=O	-4.0	-0.4	31.8*	-1.6	-6.3	42.4*
CC(C)[C@H](NC(=O)OC(C)(C)C)c1nnc(SCC(=O)Nc2ccc(Br)cc2)o1	-2.6	-3.0	48.2*	0.4	1.5	54.2*
CCCCOc1ccc(CSc2nc(C)[nH]c2[N+](=O)[O-])cc1[N+](=O)[O-]	-0.7	2.5	49.8*	11.4	-6.6	54.3*	LYPLA2 gel ABPP=20.0
COc1cccc(N2CCN(C(=O)c3ccc(-c4ccccc4)cc3)CC2)c1	-1.0	-2.4	29.7*	1.7	.	26.2*
CN(C)C(=O)c1ccc(NC(=O)c2ccccc2SCC(=O)N2CCCC2)cc1	-0.1	.	-9.9	-8.9	.	.
Cc1ccc(NC(=O)CN2C(=O)S/C(=C\c3cccn3-c3cccc(C(=O)O)c3)C2=O)cc1C	-11.3	-1.7	35.8*	-9.3	-4.2	43.1*
Cn1cc(C(=O)NCCN2CCN(c3cccc(Cl)c3)CC2)c2c3ccccc3n(C)c2c1=O	3.3	-0.1	25.9*	6.7	-1.4	35.1*
Cc1oc2cc3oc(=O)c(CCC(=O)N(C)CC(=O)O)c(C)c3cc2c1C	4.4	0.0	1.2	-1.0	.	.
O=[N+]([O-])c1ccc(O)c(/C=N/n2c(CO)nc3ccccc32)c1	1.6	3.9	3.6	3.4	1.3	.
CCOC(=O)c1c(C)[nH]c2cc(Br)c(O)cc12	19.2	8.4	-0.4	1.1	-5.9	.
CCCN(CCC)CCCNC(=O)c1cn(CC)c2ccc(S(=O)(=O)N3CCc4ccccc4C3)cc2c1=O	16.0	-2.0	-3.4	-0.1	-5.4	.
Cc1ccc(NC(=O)CN2C(=O)S/C(=C\c3cc(C)n(-c4ccc(C(=O)O)cc4)c3C)C2=O)cc1	1.3	2.8	41.7*	-5.0	-5.8	43.1*
Nc1ccc(C(=O)O)c(O)c1	-2.8	1.7	-0.6	-1.0	-1.5	.
CCOC(=O)C1(C)C=C(Nc2ccc(C)cc2)C(=O)N1c1ccc(C)cc1 (stereo not drawn)	5.0	2.6	26.8*	0.5	-3.3	-1.9
Cc1ccc(Cl)cc1N1CCN(c2cccc[n+]2C)CC1	-0.6	-9.4	-0.7	-0.3	-0.6	.
O=C1CC(C(=O)N2CCN(c3ccccc3O)CC2)CN1Cc1ccccc1 (stereo not drawn)	3.5	0.6	-2.4	0.8	.	.
CCc1ccc2c(c1)c(N=NC1=NC(=O)CS1)c(O)n2CC	4.9	6.3	-0.9	-1.0	-0.6	.
CCCCCCCCC[n+]1cccc2c3ccccc3ccc21	-8.5	3.1	18.9	0.4	1.5	.
COc1cccc(NC(=O)COC(=O)c2c(C)nn(-c3ccccc3)c2C)c1	-11.2	.	49.1*	-4.7	.	41.9*
O=c1oc2ccccc2c2oc3cc(O)c(O)cc3c12	3.1	15.9	-13.8	-15.8	5.2	.
NC(=O)CC(NC(=O)c1ccc(Br)cc1)c1ccc(N2CCN(c3ccccc3)CC2)c([N+](=O)[O-])c1 (stereo not drawn)	-0.6	-1.6	26.2*	-3.8	.	28.4*
SMILES	PME-1 primary	Fam108B inh	LYPLA2 counter	LYPLA1 inh	RBBP9 inhibitor	LYPLA2 conf	others
CC1(C)Cc2c(sc3nc(SCC(=O)O)[nH]c(=O)c23)CO1	1.2	-1.3	-1.0	0.7	-9.6	.
CC(=O)c1ccc(OCc2cc(C(=O)NC(C)c3cnn(C)c3)no2)cc1 (stereo not drawn)	-3.4	-0.3	29.7*	5.0	.	21.5
COc1ccc2nc(NNC(=O)c3cc(=O)c4ccccc4o3)sc2c1	6.7	1.2	-2.3	-3.7	-2.5	.
CCOc1ccc(-n2c(=S)sc3c(=O)n(-c4ccccc4)c(SCC(=O)O)nc32)cc1	6.4	-0.7	-0.2	-3.9	.	.
O=C1c2ccc(Oc3ccc([N+](=O)[O-])cc3)cc2C(=O)N1CCCO	-2.3	0.8	46.1*	4.0	.	49.6*
Cn1c(=O)c2c(ncn2CC(=O)N/N=C/C(Cl)=C/c2ccccc2)n(C)c1=O	3.4	0.5	32.4*	7.9	-6.5	22.1
CCCCCCC1CC(CC(=O)Nc2ccc([N+](=O)[O-])cc2)C(=O)O1 (stereo not drawn)	4.7	-4.7	33.6*	1.0	3.4	28.0*
O=C(Cn1c(CO)nc2ccccc21)NC1CCCCCC1	-3.5	-1.1	10.1	3.4	-11.7	.
COCC(=O)N/N=C\c1ccccc1OC/C=C/c1ccccc1	0.7	1.5	49.6*	1.7	.	42.4*
CCOc1ccc(C(=O)NC(=S)Nc2ccc(NC(=O)CC)cc2)cc1[N+](=O)[O-]	-2.0	-5.6	28.4*	-2.1	-2.1	27.0*
COc1ccc(C(=O)NC(Nc2ccccc2)C(Cl)(Cl)Cl)cc1 (stereo not drawn)	2.6	-0.7	-5.1	-2.4	-7.5	.
COc1ccc(N2CCN(C(=O)CCN3C(=O)c4ccccc4S3(=O)=O)CC2)cc1	2.9	-2.7	34.4*	-0.6	-1.5	34.0*
O=C(O)c1cc(NN=Nc2cccc([N+](=O)[O-])c2)cc([N+](=O)[O-])c1	9.4	4.2	27.7*	9.6	-1.8	28.0*
CCOC(=O)N1CCN(C(=O)CCN2C(=O)c3ccccc3S2(=O)=O)CC1	-0.6	-2.7	0.1	-0.4	.	.
COC(=O)N1C(=O)[C@@](c2ccccc2)(C(C)C)N1C(=O)OC	11.0	1.4	2.6	0.1	.	.
O=C(O)c1ccc(N/N=C/C=C/c2ccccc2[N+](=O)[O-])cc1	2.8	0.9	10.5	-1.6	7.4	.
COc1cc(/C=C2\CCc3ccccc3C2=O)cc(OC)c1OC	2.2	3.9	26.8*	3.0	-3.0	18.0
COc1cccc(CN(C)C(=O)c2ccc(Oc3ccccc3)cc2)c1OC	6.7	2.8	29.9*	3.8	.	7.0
CN1CCN(C(=O)CCS(=O)(=O)c2cc3c(cc2Cl)NC(=O)CO3)CC1	1.8	-1.6	0.4	-0.6	.	.
COC(=O)c1ccc(NC(=O)C(=O)N2CCN(C(=S)Nc3ccc(OC)cc3)CC2)cc1	-9.7	3.2	42.1*	-2.4	6.1	57.8*
Cc1ccc(NC(=O)C(=O)Nc2ccc(C)cn2)nc1	1.3	-2.9	-0.3	0.8	-11.0	.

From PubChem BioAssay
